Experimental findings from PMC5855950 (RNA, 2018) are described below.

For assay [1], the system named is EGFPCAG78-expressing HEK293 cells. The assay can be described thus: LDH assay: suppression of death of EGFPCAG78-expressing HEK293 cells. It counts as cell-based, human. The following applies: scrambled control, Supplemental Fig. S1. The gist of the method: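 HEK293 cells were grown in DMEM with 10% FBS at 37°C and 5% CO2 and seeded at 1 × 10^5 per well. They were lipofected with pEGFPCAG78, and TAT-peptide was added immediately after at 0.1–25 µM (8 levels). LDH activity in the medium was read at 72 h and normalised to the no-peptide control. IC50 came from variable-slope nonlinear regression; at least 3 repeats.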

In a further assay the test system is HBB mRNA. The assay can be described thus: Real-time PCR: HBB mRNA expression in HEK293 cells. It is filed as cell-based, human. The note with it: three repeats. The procedure, abridged:
(§1)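 RNA was extracted from HEK293 cells with TRIzol. One µg was reverse transcribed using random hexamer primers. GADD45A and HBB transcripts were quantified with TaqMan gene expression probes on a real-time PCR system.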
Background: Quantitative PCR measures a nucleic acid by following its amplification.

The test system of a further assay is GADD45A mRNA. Kind of assay: Real-time PCR: GADD45A mRNA expression in HEK293 cells. It counts as cell-based, human. The note with it: three repeats. The gist of the method: as §1
Another assay deals with DsRedCAG250 Drosophila. The assay can be described thus: Climbing ability assay, DsRedCAG250 Drosophila. It is filed as in vivo. The following applies: 100 µM at third instar larval stage; elav>DsRedCAG250 flies at 5, 10 and 15 dpe. The procedure, abridged:
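Flies carried elav-GAL4 and UAS-DsRedCAG250 and were reared at 25°C. Larval dosing was a 2 h feed of third instar larvae on peptide in 2% sucrose at room temperature, with climbing tested at 5, 10 and 15 dpe. Adult dosing: 5 or 10 dpe flies were starved 8 h, then fed overnight on peptide-sucrose filter paper, and tested at 10 or 15 dpe.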

In the next assay the test system is Htt-exon1Q93 Drosophila. Kind of assay: Pseudopupil assay, Htt-exon1Q93 Drosophila. It is filed as in vivo. The following applies: 100 µM at third instar larval stage, 1 dpe adults. The gist of the method:
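Flies were raised at 21.5°C. Third instar larvae fed 2 h at room temperature on peptide in 2% sucrose solution. Rhabdomeres per ommatidium were counted by pseudopupil assay at 1 dpe for Htt-exon1Q93 flies and 12 dpe for flMJDQ84 flies. Experiments were repeated at least three times (n = 10 fly heads), as mean ± SEM, one-way ANOVA with Tukey test.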

As to “YGRKKRRQRRRGGEDIKSRVEAASILYFIKKK [TAT-BIND-S]”, the “effect on cell death” value in assay [1] was “did not suppress or elicit cell death”. For the same sequence, in the assay on HBB mRNA, the “HBB mRNA expression” value is “no significant change”. Also, the “GADD45A mRNA expression” value in the assay on GADD45A mRNA is given as “no significant change”. For the same sequence, the “climbing defects, larval treatment” value in the assay with DsRedCAG250 Drosophila is recorded as “had no effect”. Further, the “retinal degeneration, Htt-exon1Q93” value with Htt-exon1Q93 Drosophila is “but not TAT-BIND-S”.
